Calls of active or inactive are those of the source. The rule behind the calls is not given here.
How the values were obtained:
[1] = target: Synaptic vesicular amine transporter (Mus musculus, UniProt Q8BRU6); assay: Inhibition of VMAT2 in C57Bl/6J mouse striatal membranes assessed as reduction in [3H[-5HT uptake pre-incubated for 10 mins before [3H[-5HT addition and measured after 8 mins; type: cell membranes, Striatum, Membrane
[2] = target: 5-hydroxytryptamine receptor 2A (Homo sapiens, UniProt P28223); assay: biochemical; type: cell-based, HEK293
[3] = target: T1, Synaptic vesicular amine transporter (Homo sapiens, UniProt Q05940); assay: Inhibition of human VMAT2 expressed in HEK293 cell membranes assessed as reduction in [3H[-5HT uptake pre-incubated for 10 mins before [3H[-5HT addition and measured after 6 mins; type: cell-based
Method in brief: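 Vesicular membranes from HEK-hVMAT2 cells: differential centrifugation, osmotic shock, then resuspension in uptake buffer (tartrate/Tris/KCl/MgSO4, ascorbate, tropolone, pargyline, pH 7.4, 2 mM MgATP). Drug preincubation 10 min at 30 °C. Stopped by filtration. Duplicate wells, IC50.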

[4] = target: T2, 5-hydroxytryptamine receptor 1A (Homo sapiens) (UniProt P08908); assay: Binding affinity to 5HT1A receptor (unknown origin)
T2 sequence (whole entry): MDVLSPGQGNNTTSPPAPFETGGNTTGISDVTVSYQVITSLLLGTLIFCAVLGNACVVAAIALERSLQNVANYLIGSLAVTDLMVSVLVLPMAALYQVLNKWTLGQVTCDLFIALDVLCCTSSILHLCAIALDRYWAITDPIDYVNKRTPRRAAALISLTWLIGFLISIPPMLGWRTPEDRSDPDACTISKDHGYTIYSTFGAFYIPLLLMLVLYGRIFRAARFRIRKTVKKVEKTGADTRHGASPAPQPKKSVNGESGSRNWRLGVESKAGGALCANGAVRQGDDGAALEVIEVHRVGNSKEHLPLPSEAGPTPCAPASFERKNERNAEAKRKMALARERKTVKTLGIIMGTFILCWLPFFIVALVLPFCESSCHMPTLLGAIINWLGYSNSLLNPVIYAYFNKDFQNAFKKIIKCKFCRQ

HEK293 [5] = assay: Cytotoxicity in HEK293 cells expressing human VMAT2 assessed as reduction in cell viability at 10 uM incubated for 24 hrs by MTT assay; type: cell-based; settings: hek293, 24 h
Method in brief: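 HEK-VMAT2 cells plated at 5 × 10^4 per well. Drugs added on day 2 to triplicate wells, all with 0.1% DMSO, for 24 h. MTT reagent then 2 h at 37 °C, solvent added, read at 590 nm. Values normalized to control cells. One-way ANOVA with post hoc test.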

[6] = target: T1, Synaptic vesicular amine transporter; assay: Displacement of [3H]reserpine from human VMAT2 expressed in HEK293 cell membranes incubated for 60 mins by scintillation counting method
[7] = target: Sodium-dependent dopamine transporter (Homo sapiens, UniProt Q01959); assay: Displacement of [125I]RTI-55 from human DAT expressed in HEK293 cell membranes
Method in brief: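 Total particulate membranes from HEK-293 cells stably expressing hDAT, with [125I]RTI-55 at 40−60 pM. Nonspecific binding defined with 5 μM mazindol.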

[8] = target: T1, Synaptic vesicular amine transporter; assay: Displacement of [3H](+)-syn-Ethyl 1-(2-(2,4-Dioxo-1,2-dihydroquinazolin-3(4H)-yl)ethyl)-4-(4-fluorophenyl)piperidine-3-carboxylate from human VMAT2 expressed in HEK293 cell membranes incubated for 60 mins by scintillation counting method
Method in brief: (§1)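 Membranes from confluent HEK-293 cells stably expressing human VMAT2, prepared by osmotic shock and restored with Tris/K tartrate/MgSO4. About 50−75 μg protein per assay with [3H](+)-5b at 50−100 nM final. Incubated 60 min at 4 °C in the dark. Filtration, then beta counting.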

[9] = target: T1, Synaptic vesicular amine transporter; assay: Displacement of [3H]DHTB from human VMAT2 expressed in HEK293 cell membranes incubated for 90 mins by microbeta scintillation counting method
Method in brief: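 Tris buffer without ATP, 90 min at room temperature. Nonspecific binding defined with 2 μM DHTB. Filtermat filtration and microBeta counting. Test compounds 1 nM–10 μM.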

[10] = target: T1, Synaptic vesicular amine transporter; assay: Binding affinity to human VMAT2 expressed in HEK293 cell membranes by scintillation counting method based saturation binding assay
Method in brief: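 Saturation binding on HEK-VMAT2 membranes, with duplicate points mixing labeled and unlabeled ligand. [3H](+)-5b: 5–600 nM, 60 min at 4 °C in the dark, buffer with 2 mM MgATP. 3−4 independent experiments.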

[11] = target: T1, Synaptic vesicular amine transporter; assay: Binding affinity to human VMAT2 expressed in HEK293 cell membranes assessed as half life at 24 to 28 nM in presence of 2 mM Mg-ATP by scintillation counting method; settings: tested as the 3H-labelled form
Method in brief: (§2)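 Kinetics for the [3H](+)-5b site on HEK-293 membranes expressing human VMAT2, run with 2 mM Mg-ATP. Excess unlabeled ligand of the same kind was used. Association at a single radioligand concentration was fitted as one-phase exponential association to give kobs.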

[12] = target: T1, Synaptic vesicular amine transporter; assay: Binding affinity to human VMAT2 expressed in HEK293 cell membranes in presence of 2 mM Mg-ATP by scintillation counting method; settings: tested as the 3H-labelled form; method in brief: as §1
[13] = target: T1, Synaptic vesicular amine transporter; assay: Binding affinity to human VMAT2 expressed in HEK293 cell membranes assessed as observed associate rate constant at 24 to 28 nM in presence of 2 mM Mg-ATP by scintillation counting method; settings: tested as the 3H-labelled form; method in brief: as §2
HEK293 [14] = assay: Cytotoxicity in HEK293 cells expressing human VMAT2 assessed as reduction in cell viability at 1 uM incubated for 24 hrs by MTT assay; type: cell-based; settings: hek293, 24 h
Method in brief: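 HEK-293 cells stably expressing human VMAT2, seeded at 5 × 10^4 cells/well in DMEM with 10% FetalClone, penicillin/streptomycin and G418. On day 2, compound in DMEM was added to triplicate wells, with 0.1% DMSO in all conditions, for 24 h. MTT reagent was then added for 2 h at 37 °C, followed by solvent. Absorbance read at 590 nm, normalized to control cells, and analyzed by one-way ANOVA with Dunnett's test.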

T1 sequence (Q05940 whole entry): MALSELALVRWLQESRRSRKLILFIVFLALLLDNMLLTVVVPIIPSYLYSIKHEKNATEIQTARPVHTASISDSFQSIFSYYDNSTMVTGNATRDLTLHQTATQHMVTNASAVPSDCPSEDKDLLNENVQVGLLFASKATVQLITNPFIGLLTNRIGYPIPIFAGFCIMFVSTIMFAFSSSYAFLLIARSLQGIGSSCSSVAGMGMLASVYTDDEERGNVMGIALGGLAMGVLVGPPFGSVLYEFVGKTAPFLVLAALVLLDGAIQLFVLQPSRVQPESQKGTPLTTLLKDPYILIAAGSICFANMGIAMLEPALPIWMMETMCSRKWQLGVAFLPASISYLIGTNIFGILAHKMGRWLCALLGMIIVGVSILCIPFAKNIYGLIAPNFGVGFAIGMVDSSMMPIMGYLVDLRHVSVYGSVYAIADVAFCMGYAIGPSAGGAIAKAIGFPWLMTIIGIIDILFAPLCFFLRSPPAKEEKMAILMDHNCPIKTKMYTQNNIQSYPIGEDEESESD
Sequence of Sodium-dependent dopamine transporter (Q01959 whole entry): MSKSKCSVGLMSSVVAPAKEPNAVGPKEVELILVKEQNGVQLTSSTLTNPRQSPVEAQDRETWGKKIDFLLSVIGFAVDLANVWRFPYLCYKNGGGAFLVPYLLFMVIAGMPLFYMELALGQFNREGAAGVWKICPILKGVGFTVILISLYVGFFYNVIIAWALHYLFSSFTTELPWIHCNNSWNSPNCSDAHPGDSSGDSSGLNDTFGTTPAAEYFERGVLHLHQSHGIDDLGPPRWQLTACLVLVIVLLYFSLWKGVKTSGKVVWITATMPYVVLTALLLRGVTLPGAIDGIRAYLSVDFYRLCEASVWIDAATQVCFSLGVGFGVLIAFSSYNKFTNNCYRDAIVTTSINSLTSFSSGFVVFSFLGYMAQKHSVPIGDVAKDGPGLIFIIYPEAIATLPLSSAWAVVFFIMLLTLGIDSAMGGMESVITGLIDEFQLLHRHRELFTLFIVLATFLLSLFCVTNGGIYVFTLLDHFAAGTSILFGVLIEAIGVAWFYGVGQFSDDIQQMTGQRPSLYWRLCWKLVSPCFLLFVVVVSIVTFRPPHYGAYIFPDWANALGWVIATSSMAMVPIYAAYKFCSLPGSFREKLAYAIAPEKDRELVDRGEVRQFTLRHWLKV
Sequence of Synaptic vesicular amine transporter (Mus musculus, UniProt Q8BRU6) (Q8BRU6 whole entry): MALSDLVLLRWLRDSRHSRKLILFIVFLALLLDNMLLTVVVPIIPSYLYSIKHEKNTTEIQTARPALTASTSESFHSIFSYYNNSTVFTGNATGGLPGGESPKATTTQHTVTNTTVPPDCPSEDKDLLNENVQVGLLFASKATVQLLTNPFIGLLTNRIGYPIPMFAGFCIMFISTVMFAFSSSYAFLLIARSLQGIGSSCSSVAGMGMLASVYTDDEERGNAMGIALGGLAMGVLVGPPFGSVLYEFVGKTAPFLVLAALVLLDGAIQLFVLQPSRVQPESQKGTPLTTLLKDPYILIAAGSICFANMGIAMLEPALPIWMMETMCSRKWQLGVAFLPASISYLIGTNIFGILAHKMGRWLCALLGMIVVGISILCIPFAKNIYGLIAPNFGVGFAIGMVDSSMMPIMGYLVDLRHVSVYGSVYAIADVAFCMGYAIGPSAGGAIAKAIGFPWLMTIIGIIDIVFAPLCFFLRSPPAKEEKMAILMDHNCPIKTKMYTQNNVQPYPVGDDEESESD
Sequence of 5-hydroxytryptamine receptor 2A (P28223 whole entry): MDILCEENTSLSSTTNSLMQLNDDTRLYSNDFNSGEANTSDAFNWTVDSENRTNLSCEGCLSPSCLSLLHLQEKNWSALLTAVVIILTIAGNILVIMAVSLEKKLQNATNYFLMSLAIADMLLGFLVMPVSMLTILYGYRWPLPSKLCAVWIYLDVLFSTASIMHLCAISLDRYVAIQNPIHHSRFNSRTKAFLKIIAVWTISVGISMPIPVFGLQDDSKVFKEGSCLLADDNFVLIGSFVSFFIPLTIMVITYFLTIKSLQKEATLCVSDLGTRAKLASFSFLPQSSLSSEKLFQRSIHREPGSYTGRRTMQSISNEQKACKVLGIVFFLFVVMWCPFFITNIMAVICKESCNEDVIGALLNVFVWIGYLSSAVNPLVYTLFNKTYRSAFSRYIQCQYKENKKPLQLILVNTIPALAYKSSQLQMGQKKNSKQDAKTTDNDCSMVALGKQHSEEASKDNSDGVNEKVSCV

Row | SMILES | IC50 [1] | Ki [2] | IC50 [3] | Activity [4] | Activity (HEK293 [5]) | Ki [6] | Ki [7] | Ki [8] | Ki [9] | further results
1 | CCOC(=O)[C@@H]1CN(CCn2c(=O)[nH]c3ccccc3c2=O)CC[C@@H]1c1cccc(C(F)(F)F)c1 (racemic) | 12.8 nM | > 10000 nM | 125 nM | inactive | Non-Toxic | 990 nM | > 10000 nM | 350 nM | > 10000 nM | –
2 | CCOC(=O)[C@@H]1CN(CCn2c(=O)[nH]c3ccccc3c2=O)CC[C@@H]1c1ccc(C)cc1 (racemic) | – | > 10000 nM | 2700 nM | inactive | – | > 10000 nM | 7300 nM | 452 nM | > 9100 nM | –
3 | COc1cc2c(cc1OC)C1CC(O)C(CC(C)C)CN1CC2 (stereo not drawn) | 19.8 nM | 6.7 nM | – | – | Non-Toxic | – | – | – | – | Bmax [10]: 41.2 pmol/mg
4 | CCOC(=O)C1CN(CCn2c(=O)[nH]c3ccccc3c2=O)CCC1c1ccc(F)cc1 (single isomer, unassigned; (+)) | – | – | – | inactive | – | – | – | – | – | –
5 | CN1[C@@H](CC(=O)c2ccccc2)CCC[C@H]1C[C@H](O)c1ccccc1 [LOBELINE] | 381 nM | 7400 nM | 4200 nM | – | – | 1840 nM | – | 1950 nM | > 10000 nM | –
6 | CCC1(O)CC2c3cc(OC)c(OC)cc3CCN2CC1CC(C)C (stereo not drawn) | 49.6 nM | > 10000 nM | 154 nM | – | Non-Toxic | 83 nM | – | 1930 nM | 64 nM | –
7 | CCOC(=O)[C@@H]1CN(CCn2c(=O)[nH]c3ccccc3c2=O)CC[C@@H]1c1ccc(N(C)C)cc1 (racemic) | – | > 10000 nM | 5800 nM | inactive | – | > 10000 nM | > 10000 nM | 1960 nM | > 10000 nM | –
8 | CCOC(=O)[C@@H]1CN(CCn2c(=O)[nH]c3ccccc3c2=O)CC[C@@H]1c1ccc(-c2ccccc2)cc1 (racemic) | – | > 10000 nM | > 10000 nM | inactive | – | > 10000 nM | > 10000 nM | 3770 nM | > 10000 nM | –
9 | CCOC(=O)[C@@H]1CN(CCn2c(=O)[nH]c3ccccc3c2=O)CC[C@@H]1c1ccccc1 (racemic) | 9.1 nM | > 10000 nM | 19.7 nM | inactive | Non-Toxic | 70 nM | 1610 nM | 287 nM | > 7700 nM | –
10 | CCOC(=O)[C@@H]1CN(CCn2c(=O)[nH]c3ccccc3c2=O)CC[C@@H]1c1cccc2c1OCCO2 (racemic) | – | > 10000 nM | – | inactive | – | – | > 10000 nM | – | – | –
11 | CNC(C)Cc1ccccc1 (stereo not drawn) | 2740 nM | 101000 nM | 3620 nM | – | Non-Toxic | 6400 nM | – | 24500 nM | 346000 nM | –
12 | CCOC(=O)[C@H]1CN(CCn2c(=O)[nH]c3ccccc3c2=O)CC[C@H]1c1ccc(F)cc1 | – | – | – | – | – | – | – | – | – | T1/2 [11]: < 1 min; fold change (FC) [12]: 15; Bmax ([10]; tested as the 3H-labelled form): 13.5 pmol/mg; K [13]: 0.051
13 | CCOC(=O)c1ccc([C@H]2CCN(CCn3c(=O)[nH]c4ccccc4c3=O)C[C@H]2C(=O)OCC)cc1 (racemic) | – | > 10000 nM | – | inactive | – | – | > 10000 nM | – | – | –
14 | CCOC(=O)[C@@H]1CN(CCn2c(=O)[nH]c3ccccc3c2=O)CC[C@H]1c1ccc(F)cc1 (racemic) | 24.7 nM | 37.3 nM | – | inactive | Non-Toxic | – | > 9300 nM | – | – | –
15 | O=C(c1ccc(F)cc1)C1CCN(CCn2c(=O)[nH]c3ccccc3c2=O)CC1 [KETANSERIN] | 100 nM | – | 180 nM | – | Non-Toxic | 353 nM | – | 1190 nM | 77 nM | –
16 | COC(=O)[C@H]1[C@H]2C[C@@H]3c4[nH]c5cc(OC)ccc5c4CCN3C[C@H]2C[C@@H](OC(=O)c2cc(OC)c(OC)c(OC)c2)[C@@H]1OC [RESERPINE] | 1.79 nM | – | – | – | – | – | – | – | – | Activity (HEK293 [14]): Non-Toxic; Bmax [10]: 0.942 pmol/mg
17 | CCOC(=O)[C@@H]1CN(CCn2c(=O)[nH]c3ccccc3c2=O)CC[C@@H]1c1cccs1 (racemic) | 31.5 nM | > 9300 nM | 101 nM | inactive | Non-Toxic | 450 nM | > 7100 nM | 900 nM | 6160 nM | –
18 | CCOC(=O)C1CN(CCn2c(=O)[nH]c3ccccc3c2=O)CCC1c1ccc(F)cc1 (single isomer, unassigned; (-)) [listing 1 of 2 here] | 6.6 nM | – | – | – | – | – | 9900 nM | – | – | Ki ([2]; hek293): > 10000 nM
19 | CCOC(=O)[C@@H]1CN(CCn2c(=O)[nH]c3ccccc3c2=O)CC[C@@H]1c1ccc(C(F)(F)F)cc1 (racemic) | – | > 10000 nM | 2900 nM | inactive | – | > 10000 nM | > 10000 nM | 720 nM | > 10000 nM | –
20 | CCOC(=O)C1CN(CCn2c(=O)[nH]c3ccccc3c2=O)CCC1c1ccc(F)cc1 (single isomer, unassigned; (-)) [listing 2 of 2 here] | – | – | – | inactive | – | – | – | – | – | –
21 | CCOC(=O)[C@@H]1CN(CCn2c(=O)[nH]c3ccccc3c2=O)CC[C@@H]1c1ccc(F)cc1 (racemic) | 3.46 nM | 2380 nM | – | inactive | Non-Toxic | – | 4170 nM | – | – | –
